Test results reported in ChEMBL document CHEMBL4270599, “Synthesis of a 3'-C-ethynyl-β-d-ribofuranose purine nucleoside library: Discovery of C7-deazapurine analogs as potent antiproliferative nucleosides” (Eur J Med Chem, 2018).

What was measured:
[1] = test system: NCI-H322M; experiment: Cytotoxicity against human NCI-H322M cells after 48 hrs by SRB assay; type: functional
[2] = test system: LOX IMVI; experiment: Cytotoxicity against human LOXIMVI cells after 48 hrs by SRB assay; type: functional
[3] = test system: SK-MEL-2; experiment: Cytotoxicity against human SK-MEL-2 cells after 48 hrs by SRB assay; type: functional; settings: SK-MEL-2, 48 h
[4] = test system: SN12C; experiment: Cytotoxicity against human SN12C cells after 48 hrs by SRB assay; type: functional
[5] = test system: EKVX; experiment: Growth inhibition of human EKVX cells assessed as cell growth at 10^-8 M incubated for 48 hrs by sulforhodamine B assay relative to control; type: functional; settings: read-out: Activity
[6] = test system: HOP-92; experiment: Growth inhibition of human HOP92 cells assessed as cell growth at 10^-8 M incubated for 48 hrs by sulforhodamine B assay relative to control; type: functional; settings: HOP-92, 48 h, read-out: Activity
[7] = test system: NCI-H322M; experiment: Growth inhibition of human NCI-H322M cells assessed as cell growth at 10^-8 M incubated for 48 hrs by sulforhodamine B assay relative to control; type: functional; settings: read-out: Activity
[8] = test system: HCC 2998; experiment: Growth inhibition of human HCC2998 cells assessed as cell growth at 10^-8 M incubated for 48 hrs by sulforhodamine B assay relative to control; type: functional; settings: HCC 2998, 48 h, read-out: Activity
[9] = test system: KM12; experiment: Growth inhibition of human KM12 cells assessed as cell growth at 10^-8 M incubated for 48 hrs by sulforhodamine B assay relative to control; type: functional; settings: KM12, 48 h, read-out: Activity
[10] = test system: SF-539; experiment: Growth inhibition of human SF539 cells assessed as cell growth at 10^-8 M incubated for 48 hrs by sulforhodamine B assay relative to control; type: functional; settings: SF-539, 48 h, read-out: Activity
[11] = test system: SNB-19; experiment: Growth inhibition of human SNB19 cells assessed as cell growth at 10^-8 M incubated for 48 hrs by sulforhodamine B assay relative to control; type: functional; settings: SNB-19, 48 h, read-out: Activity
[12] = test system: OVCAR-5; experiment: Growth inhibition of human OVCAR5 cells assessed as cell growth at 10^-8 M incubated for 48 hrs by sulforhodamine B assay relative to control; type: functional; settings: OVCAR-5, 48 h, read-out: Activity
[13] = test system: A498; experiment: Growth inhibition of human A498 cells assessed as cell growth at 10^-8 M incubated for 48 hrs by sulforhodamine B assay relative to control; type: functional; settings: A498, 48 h, read-out: Activity
[14] = test system: SN12C; experiment: Growth inhibition of human SN12C cells assessed as cell growth at 10^-8 M incubated for 48 hrs by sulforhodamine B assay relative to control; type: functional; settings: read-out: Activity
[15] = test system: T47D; experiment: Growth inhibition of human T47D cells assessed as cell growth at 10^-8 M incubated for 48 hrs by sulforhodamine B assay relative to control; type: functional; settings: read-out: Activity
[16] = test system: A549; experiment: Growth inhibition of human A549/ATCC cells assessed as cell growth at 10^-7 M incubated for 48 hrs by sulforhodamine B assay relative to control; type: functional; settings: A549, 48 h, read-out: Activity
[17] = test system: SNB-75; experiment: Growth inhibition of human SNB75 cells assessed as cell growth at 10^-7 M incubated for 48 hrs by sulforhodamine B assay relative to control; type: functional; settings: SNB-75, 48 h, read-out: Activity
[18] = test system: LOX IMVI; experiment: Growth inhibition of human LOXIMVI cells assessed as cell growth at 10^-7 M incubated for 48 hrs by sulforhodamine B assay relative to control; type: functional; settings: read-out: Activity
[19] = test system: MDA-MB-435; experiment: Growth inhibition of human MDA-MB-435 cells assessed as cell growth at 10^-7 M incubated for 48 hrs by sulforhodamine B assay relative to control; type: functional; settings: MDA-MB-435, 48 h, read-out: Activity
[20] = test system: MDA-MB-231; experiment: Growth inhibition of human MDA-MB-231 cells assessed as cell growth at 10^-7 M incubated for 48 hrs by sulforhodamine B assay relative to control; type: functional; settings: MDA-MB-231, 48 h, read-out: Activity
[21] = test system: SR; experiment: Growth inhibition of human SR cells assessed as cell growth at 10^-6 M incubated for 48 hrs by sulforhodamine B assay relative to control; type: functional; settings: read-out: Activity
[22] = test system: OVCAR-5; experiment: Growth inhibition of human OVCAR5 cells assessed as cell growth at 10^-6 M incubated for 48 hrs by sulforhodamine B assay relative to control; type: functional; settings: OVCAR-5, 48 h, read-out: Activity
[23] = test system: NCI/ADR-RES; experiment: Growth inhibition of human NCI/ADR-RES cells assessed as cell growth at 10^-6 M incubated for 48 hrs by sulforhodamine B assay relative to control; type: functional; settings: read-out: Activity
[24] = test system: MDA-MB-231; experiment: Growth inhibition of human MDA-MB-231 cells assessed as cell growth at 10^-6 M incubated for 48 hrs by sulforhodamine B assay relative to control; type: functional; settings: MDA-MB-231, 48 h, read-out: Activity
[25] = test system: NCI-H226; experiment: Growth inhibition of human NCI-H226 cells assessed as cell growth at 10^-5 M incubated for 48 hrs by sulforhodamine B assay relative to control; type: functional; settings: NCI-H226, 48 h, read-out: Activity
[26] = test system: OVCAR-4; experiment: Growth inhibition of human OVCAR4 cells assessed as cell growth at 10^-5 M incubated for 48 hrs by sulforhodamine B assay relative to control; type: functional; settings: OVCAR-4, 48 h, read-out: Activity
[27] = test system: MCF7; experiment: Growth inhibition of human MCF7 cells assessed as cell growth at 10^-5 M incubated for 48 hrs by sulforhodamine B assay relative to control; type: functional; settings: MCF7, 48 h, read-out: Activity
[28] = test system: SR; experiment: Growth inhibition of human SR cells assessed as cell growth at 10^-4 M incubated for 48 hrs by sulforhodamine B assay relative to control; type: functional; settings: read-out: Activity
[29] = test system: NCI-H226; experiment: Growth inhibition of human NCI-H226 cells assessed as cell growth at 10^-4 M incubated for 48 hrs by sulforhodamine B assay relative to control; type: functional; settings: NCI-H226, 48 h, read-out: Activity
[30] = test system: MDA-MB-231; experiment: Growth inhibition of human MDA-MB-231 cells assessed as cell growth at 10^-4 M incubated for 48 hrs by sulforhodamine B assay relative to control; type: functional; settings: MDA-MB-231, 48 h, read-out: Activity
[31] = test system: UACC-62; experiment: Growth inhibition of human UACC62 cells assessed as cell growth at 10^-8 M incubated for 48 hrs by sulforhodamine B assay relative to control; type: functional; settings: UACC-62, 48 h, read-out: Activity
[32] = test system: UACC-62; experiment: Growth inhibition of human UACC62 cells assessed as cell growth at 10^-7 M incubated for 48 hrs by sulforhodamine B assay relative to control; type: functional; settings: UACC-62, 48 h, read-out: Activity
[33] = test system: HMEC-1; experiment: Antiproliferative activity against HMEC1 cells after 4 days by Coulter counter method; type: cell-based; settings: Homo sapiens, HMEC-1, 96 h
Method in brief: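 Primary HUVEC, primary HMVEC-d and the HMEC-1 line seeded at 20,000 cells/well in gelatin-coated plates in EC growth medium (EGM2). After overnight incubation, 5-fold compound dilutions added. Cells proliferated four days with compound, then trypsinized and counted by Coulter counter to derive IC₅₀.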

[34] = read-out: pLC50 (the source's name) (converted)

Molecule `C#C[C@@]1(O)[C@@H](CO)O[C@@H](n2ccc3c(N)ncnc32)[C@@H]1O` has a TGI ([1]; read-out: TGI) of 6.08 µM, a GI50 ([1]; read-out: pGI50 (converted)) of 1.29 µM and a CC50 [1, 34] of 50.1 µM. For the same molecule, the TGI ([1]; read-out: pTGI (converted)) was 6.03 µM, the TGI ([2]; read-out: TGI) was 2.05 µM and the GI50 ([2]; read-out: pGI50 (converted)) was 0.661 µM. For the same molecule, the CC50 [2, 34] was 5.13 µM, the TGI ([2]; read-out: pTGI (converted)) was 2.04 µM and the CC50 ([3]; read-out: LC50 (the source's name)) was greater than 100 µM. It also gave a TGI ([3]; read-out: TGI) of 6.32 µM, a GI50 ([3]; read-out: pGI50 (converted)) of 1.38 µM and a TGI ([3]; read-out: pTGI (converted)) of 6.31 µM. For the same molecule, the TGI ([4]; read-out: TGI) was 3.91 µM, the GI50 ([4]; read-out: pGI50 (converted)) was 0.794 µM and the CC50 [4, 34] was 38 µM. For the same molecule, the TGI ([4]; read-out: pTGI (converted)) was 3.89 µM, the growth at 0.01 µM [5] was 87% and the growth at 0.01 µM [6] was 92%. The growth at 0.01 µM [7] was 99%, the growth at 0.01 µM [8] was 99% and the growth at 0.01 µM [9] was 98%. The growth at 0.01 µM [10] was 92%, the growth at 0.01 µM [11] was 99% and the growth at 0.01 µM [12] was 87%. The growth at 0.01 µM [13] was 85%, the growth at 0.01 µM [14] was 94% and the growth at 0.01 µM [15] was 92%. For the same molecule, the growth at 0.1 µM [16] was 107%, the growth at 0.1 µM [17] was 95% and the growth at 0.1 µM [18] was 99%. For the same molecule, the growth at 0.1 µM [19] was 99%, the growth at 0.1 µM [20] was 106% and the growth at 1 µM [21] was 46%. For the same molecule, the growth at 1 µM [22] was 106%, the growth at 1 µM [23] was 45% and the growth at 1 µM [24] was 66%. For the same molecule, the growth at 10 µM [25] was -42%, the growth at 10 µM [26] was -9% and the growth at 10 µM [27] was -4%. It also gave a growth at 100 µM [28] of 11%, a growth at 100 µM [29] of -61% and a growth at 100 µM [30] of -53%. For the same molecule, the growth at 0.01 µM [31] was 97%, the growth at 0.1 µM [32] was 101% and the IC50 [33] was 0.061 µM.
